Laboratory results: ChEMBL document CHEMBL3112565, “Identification of small molecule sphingomyelin synthase inhibitors” (Eur J Med Chem, 2014)
Active and inactive are the calls of the source. No cut-off for these calls is given here.

How the values were obtained:
[1] = Inhibition of sphingomyelin synthase in ICR mouse liver homogenates using C6-NBD-Cer as substrate after 2 hrs; assay type: tissue-based
Method in brief: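 Enzyme was the 12,000 rpm supernatant of ICR mouse liver homogenized at 300 mg/mL in 0.25 M sucrose, 50 mM Tris-HCl pH 7.4, 1 mM EDTA; 2 µg protein per assay. Preincubated with inhibitor 30 min at 37 °C in 10 mM HEPES pH 7.4, 3 mM MnCl2, 0.3% BSA. C6-NBD-ceramide and DMPC were then added and the reaction ran 2 h at 37 °C before ethanol quench. C6-NBD-SM was measured by C18 HPLC with fluorescence detection (ex 475/em 525 nm). IC50 from five inhibitor concentrations, triplicate, log[inhibitor] vs response fit.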

[2] = molecular target: T1, Phosphatidylcholine:ceramide cholinephosphotransferase 2 (Homo sapiens, UniProt Q8NHU3); assay: Inhibition of SMS2 (unknown origin) expressed in H5 insect cells using C6-NBD-Cer as substrate after 1 hr
T1 sequence (Q8NHU3 whole entry): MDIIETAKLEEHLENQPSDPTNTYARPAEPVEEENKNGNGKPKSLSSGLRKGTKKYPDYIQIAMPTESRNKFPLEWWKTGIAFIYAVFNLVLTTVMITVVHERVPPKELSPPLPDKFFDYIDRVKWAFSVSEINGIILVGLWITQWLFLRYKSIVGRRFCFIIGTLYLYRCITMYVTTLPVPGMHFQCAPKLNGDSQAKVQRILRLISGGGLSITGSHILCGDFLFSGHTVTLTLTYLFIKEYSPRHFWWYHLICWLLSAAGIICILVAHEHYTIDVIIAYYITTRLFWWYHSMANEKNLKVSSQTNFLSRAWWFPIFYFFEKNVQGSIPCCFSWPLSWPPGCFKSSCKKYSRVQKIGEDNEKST
Method in brief: (§1)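 SMS2 came from homogenate of H5 insect cells overexpressing it, prepared at 50 mg pellet/mL in 0.25 M sucrose, 50 mM Tris-HCl pH 7.4, 1 mM EDTA and spun at 12,000 rpm for 10 min. The enzyme (2 µg total protein) was preincubated with inhibitor for 30 min at 37 °C in 10 mM HEPES pH 7.4, 3 mM MnCl2, 0.3% BSA. Reaction was started with 1.01 mM C6-NBD-Cer plus DMPC in DMSO and run 1 h at 37 °C. Product was quantified by HPLC as for SMS.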

[3] = Inhibition of sphingomyelin synthase (unknown origin) by cell based assay; conditions: Homo sapiens
[4] = Inhibition of sphingomyelin synthase (unknown origin); set-up: species or system Homo sapiens
[5] = molecular target: T1, Phosphatidylcholine:ceramide cholinephosphotransferase 2; assay: Inhibition of SMS2 (unknown origin) expressed in H5 insect cells using C6-NBD-Cer as substrate at 100 uM after 1 hr; method in brief: as §1
[6] = Cytotoxicity against human HuH7 cells assessed as cell viability after 17 hrs by MTT assay; assay type: cell-based, Huh-7
Method in brief: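 Huh-7 cells exposed to a range of concentrations for 17 h, then viability read by MTT. CC50 is the concentration giving 50% inhibition relative to vehicle (0.25% DMSO). Quintuplicate samples; mean of at least two independent tests.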

[7] = test system: Mus musculus; assay: Inhibition of sphingomyelin synthase in ICR mouse assessed as decrease of sphingomyelin level in plasma at 6 mg/kg, iv after 2 hrs; assay type: functional, organism-based; set-up: dose 6 mg/kg
Method in brief: (§2)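 Female ICR mice (about 25 g), n=5 per group, received 150 µg (6 mg/kg) in 15 µL DMSO plus 185 µL PBS pH 7.4, given i.v. or i.p.; controls got vehicle i.v. Blood was taken from the eye after 2 h and frozen in liquid nitrogen. Plasma ceramide and sphingomyelin were measured by mass spectrometry. Groups compared by Student's t-test.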

[8] = test system: Mus musculus; assay: Inhibition of sphingomyelin synthase in ICR mouse assessed as increase of ceramide level in plasma at 6 mg/kg, iv after 2 hrs; assay type: functional, organism-based; set-up: dose 6 mg/kg; method in brief: as §2
[9] = test system: Mus musculus; assay: Inhibition of sphingomyelin synthase in ICR mouse assessed as increase of ceramide level in plasma at 6 mg/kg, ip after 2 hrs; assay type: functional, organism-based; set-up: dose 6 mg/kg; method in brief: as §2
[10] = test system: Mus musculus; assay: Inhibition of sphingomyelin synthase in ICR mouse assessed as decrease of sphingomyelin level in plasma at 6 mg/kg, ip after 2 hrs; assay type: functional, organism-based; set-up: dose 6 mg/kg; method in brief: as §2
[11] = molecular target: Sphingomyelin synthase (Mus musculus); assay: Inhibition of SMS in ICR mouse liver homogenate using C6-NBD-Cer as substrate after 2 hrs
[12] = Half life in saline solution at 24 degC; assay type: ADME

With `N#CC(Nc1ccc(C(N)=O)cc1)c1ccccc1OCc1ccccc1` (centres undefined) the IC50 [1] was 196 µM and the IC50 [2] was 80.5 µM.
Work on `S=C(S)OC1CC2CC1C1CCCC21` (centres undefined) yielded an IC50 [1] of 402 µM, an EC50 [3] of 90 µM and an IC50 [2] of 224 µM. For the same compound, the IC50 [4] was 375 µM.
In the case of `N#Cc1ccccc1NC(C#N)c1ccccc1OCc1ccccc1` (centres undefined), the IC50 [2] is reported as 20.3 µM.
`N#CC(Nc1cccnc1)c1ccccc1OCc1ccccc1` (centres undefined) gave an IC50 [2] of 35 µM.
With `N#CC(Nc1ccccc1)c1ccccc1` (centres undefined) the IC50 [5] was “Not Active”.
In the case of `COc1ccc(NC(C#N)c2ccccc2OCc2ccccc2)cc1` (centres undefined), the IC50 [2] is reported as 48.1 µM.
For `COc1cccc(NC(C#N)c2ccccc2OCc2ccccc2)c1` (centres undefined), the IC50 [5] was “Not Active”.
For `N#CC(Nc1ccccc1Cl)c1ccccc1OCc1ccccc1` (centres undefined), the IC50 [1] was 90.8 µM and the IC50 [2] was 15.8 µM.
With `N#CC(Nc1ccccc1)c1ccccc1OCc1ccccc1` (centres undefined) the CC50 at 17 h [6] was 245 µM, the IC50 [1] was 24.5 µM and the inhibition [7] was “Active”. For the same compound, the inhibition [8] was “Active”, the IC50 [2] was 13.5 µM and the inhibition [9] was “Active”. The inhibition [10] was “Active”.
For `O=C(C(c1ccccc1)c1ccccc1)N1CCN(CC(O)COc2cccc3ncccc23)CC1` (centres undefined), the IC50 [4] was > 500 µM.
Work on `NC(=O)C(Nc1ccccc1)c1ccccc1OCc1ccccc1` (centres undefined) yielded an IC50 [2] of 135 µM.
Compound `N#CC1c2ccccc2OC(c2ccccc2O)N1c1ccccc1` (centres undefined) has an IC50 [11] of 75 µM.
Work on `S=C(OC1CC2CC1C1CCCC21)[S][K]` (centres undefined) yielded a half-life [12] of 19.5 min.
`Cc1ccccc1NC(C#N)c1ccccc1OCc1ccccc1` (centres undefined) showed an IC50 [2] of 67.2 µM.
For `N#CC(Nc1ccccc1[N+](=O)[O-])c1ccccc1OCc1ccccc1` (centres undefined), the IC50 [2] was 27.4 µM.
`N#CC(NCc1ccco1)c1ccccc1OCc1ccccc1` (centres undefined) gave an IC50 [2] of 71 µM.
For `c1ccc(COc2ccccc2C(Nc2ccccc2)c2nnn[nH]2)cc1` (centres undefined), the IC50 [5] was “Not Active”.
In the case of `N#CC(Nc1ccc(O)cc1)c1ccccc1OCc1ccccc1` (centres undefined), the IC50 [2] is reported as 24.4 µM.
With `c1ccc(COc2ccccc2CNc2ccccc2)cc1` the IC50 [5] was “Not Active”.
In the case of `N#CC(Nc1ccccc1)c1cccc(OCc2ccccc2)c1` (centres undefined), the IC50 [2] is reported as 50.7 µM.
In the case of `Cc1ccc(NC(C#N)c2ccccc2OCc2ccccc2)cc1` (centres undefined), the IC50 [2] is reported as 20.8 µM.
With `N#CC(Nc1ccccc1O)c1ccccc1OCc1ccccc1` (centres undefined) the IC50 [2] was 19 µM.
Compound `COc1ccccc1NC(C#N)c1ccccc1OCc1ccccc1` (centres undefined) has an IC50 [1] of 35.8 µM and an IC50 [2] of 12.4 µM.
With `N#CC(Nc1ccc(Cl)cc1)c1ccccc1OCc1ccccc1` (centres undefined) the IC50 [1] was 93.9 µM and the IC50 [2] was 22.5 µM.
For `Cc1cccc(C)c1NC(C#N)c1ccccc1OCc1ccccc1` (centres undefined), the IC50 [2] was 31.5 µM.
In the case of `N#CC(Nc1ccccc1)c1ccc(OCc2ccccc2)cc1` (centres undefined), the IC50 [5] is reported as “Not Active”.
